# In ChEMBL document CHEMBL1153494, “Design, synthesis, enzyme inhibition, and tumor cell growth inhibition of 2-anilinobenzamide derivatives as SIRT1 inhibitors” (Bioorg Med Chem, 2009):
# What was measured:
# [1] = biological target: T1, NAD-dependent protein deacetylase sirtuin-1 (Homo sapiens, UniProt Q96EB6); experiment: Inhibition of human recombinant SIRT1 by fluorimetric analysis
# T1 sequence (Q96EB6 whole entry): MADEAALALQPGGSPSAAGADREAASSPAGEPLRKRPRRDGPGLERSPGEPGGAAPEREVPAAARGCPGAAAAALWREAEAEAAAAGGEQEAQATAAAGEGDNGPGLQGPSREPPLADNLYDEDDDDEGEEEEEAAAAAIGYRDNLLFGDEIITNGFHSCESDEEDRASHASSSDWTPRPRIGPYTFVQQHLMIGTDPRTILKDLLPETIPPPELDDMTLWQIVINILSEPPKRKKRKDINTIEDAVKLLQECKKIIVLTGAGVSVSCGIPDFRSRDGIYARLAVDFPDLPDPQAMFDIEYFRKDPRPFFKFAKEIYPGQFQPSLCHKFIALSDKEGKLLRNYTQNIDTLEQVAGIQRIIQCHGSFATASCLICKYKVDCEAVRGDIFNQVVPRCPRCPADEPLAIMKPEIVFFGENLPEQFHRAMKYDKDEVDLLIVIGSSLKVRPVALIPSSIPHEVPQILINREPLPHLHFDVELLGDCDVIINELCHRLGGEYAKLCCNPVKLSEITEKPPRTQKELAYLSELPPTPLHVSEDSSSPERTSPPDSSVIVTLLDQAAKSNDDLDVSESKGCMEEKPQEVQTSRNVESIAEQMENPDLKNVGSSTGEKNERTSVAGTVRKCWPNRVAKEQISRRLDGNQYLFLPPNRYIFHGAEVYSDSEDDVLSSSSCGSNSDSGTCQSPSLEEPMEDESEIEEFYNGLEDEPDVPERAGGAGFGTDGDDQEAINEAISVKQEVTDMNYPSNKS
# In short: (§1)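 Recombinant human SIRT1 was incubated at 37 °C with Fluor de Lys-SIRT1 substrate, NAD⁺ and a range of sample concentrations. After 60 min the reaction was stopped with Fluor de Lys Developer II containing nicotinamide. Fluorescence (ex 360 nm / em 460 nm) was read 45 min later, and % inhibition was taken relative to control wells.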
# [2] = tested on: HCT-116; experiment: Growth inhibition of human HCT116 cells at 100 uM after 24 hrs by alamar blue assay; assay type: functional; settings: HCT-116, 72 h, in the assay text read “after 72 hrs” for “after 24 hrs”
# In short: (§2)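 Cells came from ATCC and were grown with penicillin/streptomycin and FBS: HCT116 in McCoy's 5A, Daudi in RPMI. They were seeded at 5000 cells/well; after 24 h, compounds in medium were added at various concentrations for 72 h at 37 °C, 5% CO₂. AlamarBlue was then added for 3 h, fluorescence read (ex 530 / em 590 nm), and % cell growth calculated.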
# [3] = tested on: HCT-116; experiment: Growth inhibition of human HCT116 cells after 24 hrs by alamar blue assay; assay type: functional; settings: HCT-116, 72 h, in the assay text read “after 72 hrs” for “after 24 hrs”; in short: as §2
# [4] = tested on: Daudi; experiment: Growth inhibition of human Daudi cells at 100 uM after 24 hrs by alamar blue assay; assay type: functional; settings: 72 h, in the assay text read “after 72 hrs” for “after 24 hrs”; in short: as §2
# [5] = tested on: Daudi; experiment: Growth inhibition of human Daudi cells after 24 hrs by alamar blue assay; assay type: functional; settings: 72 h, in the assay text read “after 72 hrs” for “after 24 hrs”; in short: as §2
# [6] = biological target: T1, NAD-dependent protein deacetylase sirtuin-1; experiment: Inhibition of human recombinant SIRT1 at 300 uM by fluorimetric analysis; in short: as §1
SMILES,IC50 [1] [µM],GI50 [3] [µM],GI50 [5] [µM],inhibition (INH) [6] [%],inhibition at 100 µM [2] [%],inhibition at 100 µM [4] [%]
NC(=O)c1ccccc1Nc1cccc(CCO)c1,72,> 100,> 100,,12,6
NC(=O)c1ccccc1Nc1cccc(Sc2ccccc2)c1,89,,,,,
NC(=O)c1ccccc1Nc1cccc(CO)c1,60,> 100,> 100,,4,0
Cc1cccc(Nc2ccccc2C(N)=O)c1,68,,,,,
COC(=O)/C=C/c1cccc(Nc2ccccc2C(N)=O)c1,65,,,,,
NC(=O)c1ccccc1Nc1ccc(-c2ccccc2)cc1,,,,36,,
NC(=O)c1ccccc1Sc1ccccc1,78,,,,,

# More lines, in order of falling IC50 [1], values ahead:
IC50 [1] [µM],GI50 [3] [µM],GI50 [5] [µM],inhibition (INH) [6] [%],SMILES,inhibition at 100 µM [2] [%],inhibition at 100 µM [4] [%]
58,> 100,> 100,,NC(=O)c1ccccc1Nc1cccc(/C=C/C(=O)O)c1,0,0
58,50,31,,NC(=O)c1ccccc1Nc1cccc(Oc2ccccc2)c1,126,103
56,> 100,77,,NC(=O)c1ccccc1Nc1ccccc1 [ANILINOBENZAMIDE],21,74
52,43,26,,NC(=O)c1ccccc1Nc1cccc(-c2ccccc2)c1,126,108
